{"source": "paper PMC8414988", "about": "(Pediatric blood & cancer, 2021)", "key": {"[1]": {"settings": "daily, 21 days followed by 7-day rest, adults; cited from earlier work"}, "[2]": {"tested_on": "progressive or refractory brain tumors", "assay": "Tumor response assessment", "type": "in vivo, human", "how_it_was_run": "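Oral once-daily dosing, 21 of 28 days, for up to 26 courses. Response by bi-dimensional MR measurement. CR: all enhancing tumor gone. PR: ≥50% reduction. Both held ≥8 weeks on stable or decreasing corticosteroids. PD: >25% increase from smallest measurement, new lesion, or neurologic worsening. Patients receiving ≥1 dose evaluable.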"}, "[3]": {"assay": "Exposure-toxicity associations", "type": "in vivo, human", "settings": "course 1"}, "[4]": {"settings": "cited from earlier work"}, "[5]": {"assay": "Plasma pharmacokinetics, non-compartmental analysis", "type": "in vivo, human", "settings": "for AUC(0-t) / Cmax / half-life: human, plasma, po"}}}
{"smiles": "CC(=O)c1c(C)c2cnc(Nc3ccc(N4CCNCC4)cn3)nc2n(C2CCCC2)c1=O", "note": "[palbociclib]", "values": [{"measurement": "adult MTD", "setting": "[1]", "value": 125, "unit": "mg"}, {"measurement": "objective response", "setting": "[2]; Stratum I and II", "value": "No patients on either stratum had an objective response"}, {"measurement": "time on treatment", "setting": "[2]; Stratum II, 3 subjects (2 at 50 mg/m^2 and 1 at 75 mg/m^2)", "value": 4, "unit": "courses"}, {"measurement": "time on treatment", "setting": "[2]; one patient with GBM, 75 mg/m^2", "value": 6, "unit": "courses"}, {"measurement": "time on treatment", "setting": "[2]; one patient with anaplastic ependymoma, Stratum I, 75 mg/m^2", "value": 18, "unit": "courses"}, {"measurement": "association of pharmacokinetic variables with thrombocytopenia or lymphopenia", "setting": "[3]", "value": "No association was found"}, {"measurement": "solubility", "setting": "[4]", "value": "pH-dependent solubility"}, {"measurement": "Cmax (mean ± SD)", "setting": "[5]; 50 mg/m^2 oral, Day 1 (single dose), N=7", "value": "69.3 ± 43.7", "unit": "ng/mL"}, {"measurement": "AUC0-Tlast (mean ± SD)", "setting": "[5]; 75 mg/m^2 oral, Day 21 (repeated doses), N=17", "value": "2219 ± 1086", "unit": "ng·h/mL"}, {"measurement": "AUC(0-t)", "setting": "[5]; 50 mg/m2, AUC0-Tlast (median (range)), 50 mg/m^2 oral, Day 1 (single dose), N=7", "value": 1160, "unit": "ng·h/mL"}, {"measurement": "AUC(0-t)", "setting": "[5]; 50 mg/m2, AUC0-Tlast (median (range)), 50 mg/m^2 oral, Day 21 (repeated doses), N=6", "value": 1230, "unit": "ng·h/mL"}, {"measurement": "Cmax", "setting": "[5]; 50 mg/m2, Cmax (median (range)), 50 mg/m^2 oral, Day 1 (single dose), N=7", "value": 54.9, "unit": "ng/mL"}, {"measurement": "Cmax", "setting": "[5]; 50 mg/m2, Cmax (median (range)), 50 mg/m^2 oral, Day 21 (repeated doses), N=6", "value": 77.2, "unit": "ng/mL"}, {"measurement": "half-life", "setting": "[5]; 50 mg/m2, Half-life (median (range)), 50 mg/m^2 oral, Day 1 (single dose), N=7", "value": 13, "unit": "h"}, {"measurement": "half-life", "setting": "[5]; 50 mg/m2, Half-life (median (range)), 50 mg/m^2 oral, Day 21 (repeated doses), N=6", "value": 17.4, "unit": "h"}, {"measurement": "AUC(0-t)", "setting": "[5]; 75 mg/m2, AUC0-Tlast (median (range)), 75 mg/m^2 oral, Day 1 (single dose), N=21", "value": 1830, "unit": "ng·h/mL"}, {"measurement": "AUC(0-t)", "setting": "[5]; 75 mg/m2, AUC0-Tlast (median (range)), 75 mg/m^2 oral, Day 21 (repeated doses), N=17", "value": 2270, "unit": "ng·h/mL"}, {"measurement": "Cmax", "setting": "[5]; 75 mg/m2, Cmax (median (range)), 75 mg/m^2 oral, Day 1 (single dose), N=21", "value": 94, "unit": "ng/mL"}, {"measurement": "half-life", "setting": "[5]; 75 mg/m2, Half-life (median (range)), 75 mg/m^2 oral, Day 1 (single dose), N=21", "value": 13.3, "unit": "h"}, {"measurement": "half-life", "setting": "[5]; 75 mg/m2, Half-life (median (range)), 75 mg/m^2 oral, Day 21 (repeated doses), N=17", "value": 14.4, "unit": "h"}, {"measurement": "AUC(0-t)", "setting": "[5]; 95 mg/m2, AUC0-Tlast (median (range)), 95 mg/m^2 oral, Day 1 (single dose), N=6", "value": 2410, "unit": "ng·h/mL"}, {"measurement": "AUC(0-t)", "setting": "[5]; 95 mg/m2, AUC0-Tlast (median (range)), 95 mg/m^2 oral, Day 21 (repeated doses), N=2", "value": 2190, "unit": "ng·h/mL"}, {"measurement": "half-life", "setting": "[5]; 95 mg/m2, Half-life (median (range)), 95 mg/m^2 oral, Day 1 (single dose), N=6", "value": 14.6, "unit": "h"}, {"measurement": "half-life", "setting": "[5]; 95 mg/m2, Half-life (median (range)), 95 mg/m^2 oral, Day 21 (repeated doses), N=2", "value": 11.3, "unit": "h"}, {"measurement": "dose dependence of mean Cmax and AUC0-Tlast", "setting": "[5]; within 50 and 95 mg/m^2, single and repeated doses", "value": "increased in proportional manner"}]}
